Values after ≈ are worked out from the molar mass of the structure shown.
Experiments:
Blumeria hordei [1] = test: Antifungal activity against Blumeria graminis f. sp. hordei assessed as control of barley powdery mildew treated 1 day before inoculation; assay type: functional, organism-based
In short: (§1)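 One-day protective test on barley against powdery mildew: plants treated 1 day before inoculation, with Tween 20 solution alone as the untreated reference. Pots in randomized complete block design, three replicates per treatment, experiment run twice. Infected leaf area (%) scored; % control = 100[(A − B)/A], A = infection on Tween 20-sprayed leaves, B = infection on treated leaves; reported ± standard deviation.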

Podosphaera macularis [2] = test: Antifungal activity against Sphaerotheca humuli assessed as diseased fruits in strawberry powdery mildew at 4000 fold dilution (reference value: 62.2%); assay type: functional
In short: (§2)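 Commercial greenhouse trial on strawberry cv. Janghee. Plots were 4 m long, with data taken from the middle 3 m. Sprays applied by hand-held sprayer until runoff, three times at 1-week intervals. Before each spray, ripe fruits were harvested and total and diseased fruits counted. Percentage of diseased fruits given as the mean of three replicates; disease-control percentage calculated relative to untreated control.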

Podosphaera macularis [3] = test: Antifungal activity against Sphaerotheca humuli assessed as control of strawberry powdery mildew at 4000 fold dilution; assay type: functional; in short: as §2
Blumeria hordei [4] = test: Antifungal activity against Blumeria graminis f. sp. hordei assessed as control of barley powdery mildew at 16 ug/mL treated 1 day before inoculation; assay type: functional
In short: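 Barley plants in pots treated with sample in Tween 20 solution and inoculated 1 day later (protective assay). Randomized complete block design, three replicates per treatment, experiment run twice. Infected leaf area (%) scored. % control = 100[(A−B)/A], where A is the infection area on leaves sprayed with Tween 20 solution alone; reported ± standard deviation.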

Blumeria hordei [5] = test: Antifungal activity against Blumeria graminis f. sp. hordei assessed as control of barley powdery mildew at 63 ug/mL treated 1 day before inoculation; assay type: functional; in short: as §1
[6] = Blumeria hordei, read-out: IC50

SMILES	IC50 (Blumeria hordei [1]; [6]) [µg/mL]	Activity (Blumeria hordei [5]) [%]	also measured
CCCOC/C(=N\c1ccc(Cl)cc1C(F)(F)F)n1ccnc1 [TRIFLUMIZOLE]			Activity (Podosphaera macularis [2]): 7.2%; Activity (Podosphaera macularis [3]): 89%
CO[C@H]1C[C@H](O[C@H]2[C@@H](OC)C[C@H](O[C@H]3CC[C@@]4(C)C(=CC[C@]5(O)[C@@H]4C[C@@H](OC(=O)/C=C(\C)C(C)C)[C@@]4(C)[C@]5(O)CC[C@]4(O)C(C)=O)C3)O[C@@H]2C)O[C@@H](C)[C@H]1O[C@H]1C[C@H](OC)[C@H](O[C@H]2C[C@@H](OC)[C@@H](O)[C@H](C)O2)[C@@H](C)O1 [WILFOSIDE C1N]	3.24 (≈ 3.04 µM)	>77	Activity (Blumeria hordei [4]): 95%
CO[C@H]1C[C@H](O[C@H]2[C@@H](OC)C[C@H](O[C@H]3CC[C@@]4(C)C(=CC[C@]5(O)[C@@H]4C[C@@H](OC(=O)/C=C/c4ccccc4)[C@@]4(C)[C@]5(O)CC[C@]4(O)C(C)=O)C3)O[C@@H]2C)O[C@@H](C)[C@H]1O[C@H]1C[C@H](OC)[C@H](O[C@H]2C[C@@H](OC)[C@@H](O)[C@H](C)O2)[C@@H](C)O1 [WILFOSIDE K1N]			IC50 (Blumeria hordei [1]): Not Active
CO[C@H]1C[C@H](O[C@H]2[C@@H](OC)C[C@H](O[C@H]3CC[C@@]4(C)C(=CC[C@]5(O)[C@@H]4C[C@@H](OC(=O)/C=C/c4ccccc4)[C@@]4(C)[C@]5(O)CC[C@]4(O)C(C)=O)C3)O[C@@H]2C)O[C@@H](C)[C@H]1O[C@H]1C[C@H](OC)[C@H](O[C@H]2C[C@@H](OC)[C@@H](O[C@@H]3O[C@H](CO)[C@@H](O[C@@H]4O[C@H](CO)[C@@H](O)[C@H](O)[C@H]4O)[C@H](O)[C@H]3O)[C@H](C)O2)[C@@H](C)O1 [WILFOSIDE K1GG]			IC50 (Blumeria hordei [1]): Not Active
CO[C@H]1C[C@H](O[C@H]2[C@@H](OC)C[C@H](O[C@H]3CC[C@@]4(C)C(=CC[C@]5(O)[C@@H]4C[C@@H](OC(=O)/C=C(\C)C(C)C)[C@@]4(C)[C@]5(O)CC[C@]4(O)C(C)=O)C3)O[C@@H]2C)O[C@@H](C)[C@H]1O[C@H]1C[C@H](OC)[C@H](O[C@H]2C[C@@H](OC)[C@@H](O[C@@H]3O[C@H](CO)[C@@H](O[C@@H]4O[C@H](CO)[C@@H](O)[C@H](O)[C@H]4O)[C@H](O)[C@H]3O)[C@H](C)O2)[C@@H](C)O1 [WILFOSIDE C1GG]	28.3 (≈ 20.4 µM)	>77	

More lines, main results first:

IC50 (Blumeria hordei [1]; [6]) [µg/mL]	SMILES	Activity (Blumeria hordei [5]) [%]	also measured
71.4 (≈ 141 µM)	NC(=O)OC[C@H](O)[C@@H](O)[C@H](N)C(=O)N[C@H](C(=O)O)[C@H]1O[C@@H](n2cc(CO)c(=O)[nH]c2=O)[C@H](O)[C@@H]1O [POLYOXIN B]		
20 (≈ 92.5 µM)	CC(=O)c1c(C)cc2cccc(O)c2c1O [NEPODIN]		
12.9 (≈ 10.5 µM)	CO[C@H]1C[C@H](O[C@H]2[C@@H](OC)C[C@H](O[C@H]3CC[C@@]4(C)C(=CC[C@]5(O)[C@@H]4C[C@@H](OC(=O)/C=C(\C)C(C)C)[C@@]4(C)[C@]5(O)CC[C@]4(O)C(C)=O)C3)O[C@@H]2C)O[C@@H](C)[C@H]1O[C@H]1C[C@H](OC)[C@H](O[C@H]2C[C@@H](OC)[C@@H](O[C@@H]3O[C@H](CO)[C@@H](O)[C@H](O)[C@H]3O)[C@H](C)O2)[C@@H](C)O1 [WILFOSIDE C1G]	>77	Activity (Blumeria hordei [4]): 78%
4.7 (≈ 18.5 µM)	Cc1cc(O)c2c(c1)C(=O)c1cccc(O)c1C2=O [CHRYSOPHANOL]		

Source: ChEMBL document CHEMBL3044585, “Potent in vivo antifungal activity against powdery mildews of pregnane glycosides from the roots of Cynanchum wilfordii” (J Agric Food Chem, 2011)
